Laboratory results as given in ChEMBL document CHEMBL4689842, “EUbOPEN Chemogenomics Library wave 1” (2021).
Where “and” joins values, the source holds several entries; their conditions need not be identical. Equal values may be shown once.

Tested on: U2OS
Assay: Multiplex assay against U2OS
Format: toxicity, cell-based
Details: human, 1 µM, compound concentration 1 uM
How it was run: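 Four dyes were applied at seeding to live cells: Hoechst33342, BioTracker Green Microtubule Cytoskeleton Dye, MitoTracker Red and Annexin V Alexa Fluor 680. Imaging after compound addition used a CQ1 microscope at 37°C and 5% CO2. CellPathfinder machine-learning gating then sorted cells into Hoechst high-intensity objects or normal cells, normal cells into healthy, pyknosed or fragmented nuclei, and pyknosed cells into mitotic or apoptotic, with tubulin, mitochondrial-mass and membrane-permeability phenotypes given as per cents of healthy-nucleus cells.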

C[C@]1(O)C[C@@H](c2nc(-c3ccc4ccc(-c5ccccc5)nc4c3)c3c(N)nccn32)C1 [LINSITINIB]
Population Apoptotic (%) (12 h, replicate 1): 57% and 35% | Population Fragmented Nuclei (%) (12 h, replicate 1): 10% and 3% | Population Healthy Nuclei (%) (12 h, replicate 1): 79% and 85% | Population Hoechst High Intensity Objects (%) (12 h, replicate 1): 2% and 4% | Population Mitochondria Different-Phenotype (%) (12 h, replicate 1): 17% and 28% | Population Mitotic Cells (%) (12 h, replicate 1): 42% and 64% | Population Normal (%) (12 h, replicate 1): 97% and 95% | Population Pyknosed Nuclei (%) (12 h, replicate 1): 9% and 11% | Population Tubulin-Different-Phenotype (%) (12 h, replicate 1): 50% | Total Cell Count (12 h, replicate 1): 132 and 196 | Population Apoptotic (%) (12 h, replicate 2): 50% and 33% | Population Fragmented Nuclei (%) (12 h, replicate 2): 13% and 5% | Population Healthy Nuclei (%) (12 h, replicate 2): 81% and 89% | Population Hoechst High Intensity Objects (%) (12 h, replicate 2): 8% and 19% | Population Membrane Permeable-Phenotype (%) (12 h, replicate 2): 39% and 16% | Population Mitochondria Different-Phenotype (%) (12 h, replicate 2): 16% and 25% | Population Mitotic Cells (%) (12 h, replicate 2): 50% and 66% | Population Normal (%) (12 h, replicate 2): 91% and 80% | Population Pyknosed Nuclei (%) (12 h, replicate 2): 5% and 4% | Population Tubulin-Different-Phenotype (%) (12 h, replicate 2): 45% and 28% | Total Cell Count (12 h, replicate 2): 83 and 65 | Population Apoptotic (%) (24 h, replicate 1): 48% and 53% | Population Fragmented Nuclei (%) (24 h, replicate 1): 4% | Population Healthy Nuclei (%) (24 h, replicate 1): 76% and 87% | Population Membrane Permeable-Phenotype (%) (24 h, replicate 1): 23% and 8% | Population Mitochondria Different-Phenotype (%) (24 h, replicate 1): 20% and 22% | Population Mitotic Cells (%) (24 h, replicate 1): 51% and 46% | Population Normal (%) (24 h, replicate 1): 94% and 98% | Population Pyknosed Nuclei (%) (24 h, replicate 1): 11% and 8% | Population Tubulin-Different-Phenotype (%) (24 h, replicate 1): 41% and 33% | Total Cell Count (24 h, replicate 1): 180 and 194 | Population Fragmented Nuclei (%) (24 h, replicate 2): 12% and 8% | Population Healthy Nuclei (%) (24 h, replicate 2): 79% and 84% | Population Membrane Permeable-Phenotype (%) (24 h, replicate 2): 27% and 13% | Population Mitochondria Different-Phenotype (%) (24 h, replicate 2): 19% and 28% | Population Mitotic Cells (%) (24 h, replicate 2): 60% and 100% | Population Normal (%) (24 h, replicate 2): 95% and 86% | Population Pyknosed Nuclei (%) (24 h, replicate 2): 7% | Population Tubulin-Different-Phenotype (%) (24 h, replicate 2): 28% and 38% | Total Cell Count (24 h, replicate 2): 114 and 78

Cc1cc(C)c(-n2ccn3nc(-c4cccnc4)cc23)cc1NC(=O)c1cc(C#N)cc(S(F)(F)(F)(F)F)c1 [BAY-826]
Population Apoptotic (%) (12 h, replicate 1): 68% and 80% | Population Fragmented Nuclei (%) (12 h, replicate 1): 11% and 8% | Population Healthy Nuclei (%) (12 h, replicate 1): 75% and 87% | Population Hoechst High Intensity Objects (%) (12 h, replicate 1): 4% | Population Membrane Permeable-Phenotype (%) (12 h, replicate 1): 45% and 44% | Population Mitochondria Different-Phenotype (%) (12 h, replicate 1): 41% and 26% | Population Mitotic Cells (%) (12 h, replicate 1): 31% and 20% | Population Normal (%) (12 h, replicate 1): 95% | Population Pyknosed Nuclei (%) (12 h, replicate 1): 13% and 5% | Population Tubulin-Different-Phenotype (%) (12 h, replicate 1): 99% and 93% | Total Cell Count (12 h, replicate 1): 168 and 105 | Population Apoptotic (%) (12 h, replicate 2): 75% and 78% | Population Fragmented Nuclei (%) (12 h, replicate 2): 13% and 15% | Population Healthy Nuclei (%) (12 h, replicate 2): 81% and 69% | Population Hoechst High Intensity Objects (%) (12 h, replicate 2): 11% and 12% | Population Membrane Permeable-Phenotype (%) (12 h, replicate 2): 36% and 35% | Population Mitochondria Different-Phenotype (%) (12 h, replicate 2): 27% and 79% | Population Mitotic Cells (%) (12 h, replicate 2): 25% and 21% | Population Normal (%) (12 h, replicate 2): 88% and 87% | Population Pyknosed Nuclei (%) (12 h, replicate 2): 15% | Population Tubulin-Different-Phenotype (%) (12 h, replicate 2): 68% and 100% | Total Cell Count (12 h, replicate 2): 85 | Population Apoptotic (%) (24 h, replicate 1): 50% and 85% | Population Fragmented Nuclei (%) (24 h, replicate 1): 9% | Population Healthy Nuclei (%) (24 h, replicate 1): 82% and 53% | Population Hoechst High Intensity Objects (%) (24 h, replicate 1): 5% | Population Membrane Permeable-Phenotype (%) (24 h, replicate 1): 36% and 51% | Population Mitochondria Different-Phenotype (%) (24 h, replicate 1): 44% and 78% | Population Normal (%) (24 h, replicate 1): 94% | Population Tubulin-Different-Phenotype (%) (24 h, replicate 1): 63% | Total Cell Count (24 h, replicate 1): 134 and 155 | Population Apoptotic (%) (24 h, replicate 2): 80% and 70% | Population Fragmented Nuclei (%) (24 h, replicate 2): 19% and 10% | Population Healthy Nuclei (%) (24 h, replicate 2): 50% and 78% | Population Hoechst High Intensity Objects (%) (24 h, replicate 2): 13% and 9% | Population Membrane Permeable-Phenotype (%) (24 h, replicate 2): 56% and 28% | Population Mitotic Cells (%) (24 h, replicate 2): 19% and 30% | Population Normal (%) (24 h, replicate 2): 87% and 90% | Population Pyknosed Nuclei (%) (24 h, replicate 2): 29% and 11% | Population Tubulin-Different-Phenotype (%) (24 h, replicate 2): 100% and 48% | Total Cell Count (24 h, replicate 2): 100 and 98
